{
  "source": "paper PMC7658073",
  "about": "(Clinical Pharmacokinetics, 2020)",
  "key": {"[1]": {"molecular_target": "T1, organic cation transporter 1 (Homo sapiens, UniProt O15245)", "T1 sequence (O15245 1-554)": "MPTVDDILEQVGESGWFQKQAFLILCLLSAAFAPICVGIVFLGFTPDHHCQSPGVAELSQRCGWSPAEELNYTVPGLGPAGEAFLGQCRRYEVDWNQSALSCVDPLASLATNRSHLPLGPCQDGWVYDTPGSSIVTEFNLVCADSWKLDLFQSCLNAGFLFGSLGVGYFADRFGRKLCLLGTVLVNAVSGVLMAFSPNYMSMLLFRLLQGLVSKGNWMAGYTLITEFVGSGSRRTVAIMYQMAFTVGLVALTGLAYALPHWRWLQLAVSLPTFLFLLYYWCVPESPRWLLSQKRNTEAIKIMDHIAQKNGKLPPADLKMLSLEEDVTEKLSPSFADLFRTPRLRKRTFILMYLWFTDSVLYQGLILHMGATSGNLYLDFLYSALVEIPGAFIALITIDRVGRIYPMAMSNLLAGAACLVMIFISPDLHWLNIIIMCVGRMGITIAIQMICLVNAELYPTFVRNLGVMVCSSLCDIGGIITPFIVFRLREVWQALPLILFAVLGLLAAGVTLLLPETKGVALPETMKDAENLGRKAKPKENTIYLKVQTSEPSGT", "assay": "Inhibitory potency towards OCT1", "assay_type": "in vitro ADME"}, "CYP3A4": {"tested_on": "CYP3A4", "assay": "CYP induction in cultured human hepatocytes: CYP3A4", "assay_type": "in vitro ADME", "conditions": "one of the three donors"}, "[2]": {"assay": "Phase I DDI study with ketoconazole", "assay_type": "in vivo, human", "procedure,_shortened": "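Randomized, open-label, two-fold crossover in healthy men. Ketoconazole 200 mg BID orally for 3 days, given before and with a single oral 1.25 mg dose of test compound, fed, versus test compound alone.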"}, "[3]": {"tested_on": "major cytochrome P450 (CYP) isoforms", "conditions": "human liver microsomes; cited from earlier work"}, "[4]": {"assay": "Phase I DDI study with aspirin", "assay_type": "in vivo, human", "conditions": "with aspirin 500 mg vs vericiguat 15 mg SD alone, fasting"}, "[5]": {"assay": "Phase I DDI study with rifampicin", "assay_type": "in vivo, human", "procedure,_shortened": "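Non-randomized, non-blinded, fixed-sequence study in healthy men. Test compound 10 mg single oral dose, fed, alone and then with rifampicin 600 mg QD orally for 9 days (pre- and co-treatment).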"}, "P-glycoprotein [6]": {"molecular_target": "T2, P-glycoprotein (Homo sapiens, UniProt P08183)", "T2 sequence (P08183 whole entry)": "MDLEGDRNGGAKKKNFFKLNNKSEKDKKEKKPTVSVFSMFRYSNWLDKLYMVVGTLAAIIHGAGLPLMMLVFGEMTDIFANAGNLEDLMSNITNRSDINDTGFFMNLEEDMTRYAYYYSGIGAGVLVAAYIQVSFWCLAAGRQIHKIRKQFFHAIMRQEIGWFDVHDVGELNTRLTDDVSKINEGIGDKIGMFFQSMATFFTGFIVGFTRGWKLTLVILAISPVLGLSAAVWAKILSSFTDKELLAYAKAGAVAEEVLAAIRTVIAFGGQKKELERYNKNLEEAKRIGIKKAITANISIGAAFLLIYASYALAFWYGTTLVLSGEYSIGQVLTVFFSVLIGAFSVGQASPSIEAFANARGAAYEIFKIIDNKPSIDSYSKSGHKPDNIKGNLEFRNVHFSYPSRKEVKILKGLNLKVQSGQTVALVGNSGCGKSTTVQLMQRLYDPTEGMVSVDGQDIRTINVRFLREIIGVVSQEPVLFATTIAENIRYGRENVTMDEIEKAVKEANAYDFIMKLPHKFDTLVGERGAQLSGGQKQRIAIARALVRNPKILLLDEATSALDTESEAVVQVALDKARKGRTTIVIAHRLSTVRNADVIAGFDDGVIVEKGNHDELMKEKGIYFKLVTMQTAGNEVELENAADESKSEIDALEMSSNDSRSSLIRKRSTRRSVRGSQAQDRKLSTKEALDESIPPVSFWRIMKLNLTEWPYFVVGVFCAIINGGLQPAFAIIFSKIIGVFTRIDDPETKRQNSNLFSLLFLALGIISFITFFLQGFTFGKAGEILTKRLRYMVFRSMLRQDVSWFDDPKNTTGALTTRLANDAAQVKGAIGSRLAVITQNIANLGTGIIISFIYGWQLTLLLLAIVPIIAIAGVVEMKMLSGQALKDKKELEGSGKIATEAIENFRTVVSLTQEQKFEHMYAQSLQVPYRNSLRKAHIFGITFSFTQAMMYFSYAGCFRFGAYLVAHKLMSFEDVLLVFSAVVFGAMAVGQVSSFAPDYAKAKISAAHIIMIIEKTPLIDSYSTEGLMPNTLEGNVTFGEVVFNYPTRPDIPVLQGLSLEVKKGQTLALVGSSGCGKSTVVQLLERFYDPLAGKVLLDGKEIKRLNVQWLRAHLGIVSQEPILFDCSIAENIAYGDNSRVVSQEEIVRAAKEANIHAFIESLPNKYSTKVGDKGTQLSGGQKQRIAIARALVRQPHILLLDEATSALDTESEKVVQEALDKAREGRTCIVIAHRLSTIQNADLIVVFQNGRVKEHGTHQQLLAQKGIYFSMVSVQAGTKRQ", "assay": "Inhibitory potential towards P-gp", "assay_type": "in vitro ADME"}, "Human mass balance study": {"assay": "Human mass balance study", "assay_type": "in vivo", "conditions": "14C-labeled vericiguat 5 mg oral", "procedure,_shortened": "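Open-label, non-randomized, non-placebo-controlled study in six healthy male volunteers. Single oral solution of 5 mg [14C]-labelled test compound given fasting. Urine and feces collected up to 336 h and total radioactivity measured as % of dose, summarized descriptively as mean (range). Plasma components expressed as share of total radioactivity AUC.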"}, "[7]": {"conditions": "cited from earlier work"}, "[8]": {"assay": "pKa and pH-dependent solubility", "assay_type": "physicochemical"}, "[9]": {"assay": "Phase I DDI study with digoxin", "assay_type": "in vivo, human", "conditions": "with digoxin 0.375 mg QD vs vericiguat 10 mg alone, fed"}, "[10]": {"conditions": "multiple oral doses vericiguat 2.5 mg 2 h prior to sacubitril/valsartan; cited from earlier work"}, "P-glycoprotein [11]": {"molecular_target": "T2, P-glycoprotein", "assay": "Substrate properties towards P-gp", "assay_type": "in vitro ADME"}, "[12]": {"assay": "Phase I DDI study with sildenafil", "assay_type": "in vivo, human"}, "[13]": {"assay": "All phase I studies in healthy volunteers", "assay_type": "in vivo, human", "procedure,_shortened": "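Healthy male volunteers, excluding regular medication, interacting foods/beverages or supplements, and non-adherence to smoking rules. All study drugs given orally. Tolerability recorded as treatment-emergent adverse events. Non-compartmental PK: AUC0–∞ by linear-log trapezoid plus extrapolation from the terminal log-linear slope; Cmax and trough read directly. Log-transformed parameters compared by ANOVA to give geometric mean ratios with 90% CIs.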"}, "CYP2B6": {"tested_on": "CYP2B6", "assay": "CYP induction in cultured human hepatocytes: CYP2B6", "assay_type": "in vitro ADME", "conditions": "three donors, up to 10,000 μg/L (23.5 µM)"}, "[14]": {"assay": "Phase I DDI study with omeprazole and magnesium/aluminum hydroxide", "assay_type": "in vivo, human", "procedure,_shortened": "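Randomized, open-label, three-fold crossover in healthy men. Test compound 5 mg single oral dose given fasting: alone; with omeprazole 40 mg QD for 5 days (pre- and co-dosed); or with a single 10 mL magnesium hydroxide 600 mg/aluminum oxide 900 mg antacid.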"}, "[15]": {"conditions": "with ketoconazole 200 mg BID vs vericiguat 1.25 mg SD alone, fed"}, "[16]": {"conditions": "with rifampicin 600 mg QD vs vericiguat 10 mg SD alone, fed"}, "[17]": {"conditions": "% of dose, listed as vericiguat"}, "[18]": {"conditions": "with sildenafil 100 mg vs without, vericiguat 10 mg QD, fed"}, "[19]": {"conditions": "pre- and co-administration of omeprazole vs vericiguat alone"}},
  "note": "Marks after values point to notes of the source that are not given here.",
  "data": [
    {"compound": "COC(=O)Nc1c(N)nc(-c2nn(Cc3ccccc3F)c3ncc(F)cc23)nc1N", "note": "[Vericiguat]", "values": [
      {"measurement": "IC50", "setting": "[1]", "result": "> 50", "unit": "µM"},
      {"measurement": "CYP3A4 mRNA induction relative to rifampicin [positive control] response", "setting": "CYP3A4; highest tested concentration", "result": 4, "unit": "%"},
      {"measurement": "Increase in CYP3A4 messenger RNA", "setting": "CYP3A4; highest tested concentration 10,000 μg/L (23.5 µM)", "result": 2.7, "unit": "fold"},
      {"measurement": "Increase in vericiguat exposure (AUC)", "setting": "[2]; co-administration with ketoconazole 200 mg twice daily", "result": 13, "unit": "%"},
      {"measurement": "AUC of vericiguat, point estimate of treatment ratio", "setting": "[2]; [15]", "result": 1.126},
      {"measurement": "Cmax of vericiguat, point estimate of treatment ratio", "setting": "[2]; [15]", "result": 1.109},
      {"measurement": "Inhibitory effects on major cytochrome P450 (CYP) isoforms", "setting": "[3]", "result": "no inhibitory effects"},
      {"measurement": "AUC of vericiguat, point estimate of treatment ratio", "setting": "[4]", "result": 0.949},
      {"measurement": "Cmax of vericiguat, point estimate of treatment ratio", "setting": "[4]", "result": 0.933},
      {"measurement": "Decrease in Cmax of vericiguat", "setting": "[5]; pre- and co-treatment with rifampicin", "result": 9, "unit": "%"},
      {"measurement": "Decrease in AUC of vericiguat", "setting": "[5]; pre- and co-treatment with rifampicin 600 mg once daily", "result": 29, "unit": "%"},
      {"measurement": "AUC of vericiguat, point estimate of treatment ratio", "setting": "[5]; [16]", "result": 0.713},
      {"measurement": "Cmax of vericiguat, point estimate of treatment ratio", "setting": "[5]; [16]", "result": 0.914},
      {"measurement": "IC50", "setting": "P-glycoprotein [6]", "result": "> 100", "unit": "µM"},
      {"measurement": "Share of total radioactivity AUC in human plasma", "setting": "Human mass balance study", "result": 27, "unit": "%"},
      {"measurement": "Excretion in feces (range)", "setting": "Human mass balance study; % of dose", "result": "42.6 (38.3–46.5) %"},
      {"measurement": "Excretion in urine (range)", "setting": "Human mass balance study; % of dose", "result": "9.0 (6.1–16.1) %"},
      {"measurement": "Total excretion of analyte (urine plus feces) (range)", "setting": "Human mass balance study; % of dose", "result": "51.6 (46.0–62.6) %"},
      {"measurement": "Excretion in feces (range)", "setting": "Human mass balance study; [17]", "result": 43, "unit": "%"},
      {"measurement": "Excretion in urine (range)", "setting": "Human mass balance study; [17]", "result": 9.0, "unit": "%"},
      {"measurement": "Radioactivity excreted via feces", "setting": "Human mass balance study; % of dose, mean (range)", "result": "45.2 (40.1–49.9) %"},
      {"measurement": "Radioactivity excreted via urine", "setting": "Human mass balance study; % of dose, mean (range)", "result": "53.1^b (49.9–56.1) %"},
      {"measurement": "Permeability", "setting": "[7]", "result": "highly permeable"},
      {"measurement": "Solubility", "setting": "[7]", "result": "low-soluble"},
      {"measurement": "pH dependence of solubility", "setting": "[8]", "result": "lower in neutral conditions compared with acidic conditions"},
      {"measurement": "pKa", "setting": "[8]", "result": 4.7},
      {"measurement": "AUC of vericiguat, point estimate of treatment ratio", "setting": "[9]", "result": 0.980},
      {"measurement": "Cmax of vericiguat, point estimate of treatment ratio", "setting": "[9]", "result": 1.009},
      {"measurement": "Effect on seated blood pressure", "setting": "[10]", "result": "no additional effect"},
      {"measurement": "Substrate of P-glycoprotein", "setting": "P-glycoprotein [11]", "result": "substrate"},
      {"measurement": "Decrease in vericiguat exposure (differences in PK parameters)", "setting": "[12]; co-administration with sildenafil 50 mg", "result": "less than 9%"},
      {"measurement": "AUC0–24,md of vericiguat, point estimate of treatment ratio", "setting": "[12]; [18]", "result": 0.993},
      {"measurement": "Cmax,md of vericiguat, point estimate of treatment ratio", "setting": "[12]; [18]", "result": 0.970},
      {"measurement": "Changes in vericiguat exposure in the phase I DDI studies", "setting": "[13]; all ten DDI studies", "result": "≤ 30", "unit": "%"},
      {"measurement": "Tolerability", "setting": "[13]; healthy volunteers, all phase I studies", "result": "generally well tolerated"},
      {"measurement": "Induction of CYP2B6", "setting": "CYP2B6", "result": "no significant induction"},
      {"measurement": "Reduction in the bioavailability of vericiguat", "setting": "[14]; co-administration in fasting conditions of omeprazole (40 mg once daily) and magnesium/aluminum hydroxide (600/900 mg) relative to vericiguat alone", "result": "about 30%"},
      {"measurement": "Reduction of AUC of vericiguat", "setting": "[14]; [19]", "result": 32, "unit": "%"},
      {"measurement": "Reduction of Cmax of vericiguat", "setting": "[14]; [19]", "result": 49, "unit": "%"},
      {"measurement": "Cmax of vericiguat, point estimate of treatment ratio", "setting": "[14]; with omeprazole 40 mg QD vs vericiguat 5 mg SD alone, fasting", "result": 0.504}
    ]}
  ]
}
